ChEMBL document CHEMBL2346611, “Preliminary structure-activity relationships and biological evaluation of novel antitubercular indolecarboxamide derivatives against drug-susceptible and drug-resistant Mycobacterium tuberculosis strains” (J Med Chem, 2013)
pIC50: −log10 of the molar value. In brackets after ≈: the same amount, converted by molar mass. Activity calls are given as the source filed them. No cut-off for these calls is given here.

How the values were obtained:
[1] = tested on: Mycobacterium tuberculosis; assay: Antitubercular activity against Mycobacterium tuberculosis H37Rv by microplate Alamar Blue assay; format: functional
Method in brief: (§1)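 Mycobacterium tuberculosis strains were used: H37Rv, and clinical strains from KwaZulu-Natal (MDR KZN494 and V2475; XDR TF274 and R506). Growth was read by microplate Alamar Blue assay. MIC is the lowest drug concentration giving at least a 90% reduction of the bacterial growth signal. Values are the average of three individual measurements.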

[2] = tested on: Mycobacterium tuberculosis; assay: Antitubercular activity against drug-susceptible Mycobacterium tuberculosis V4207 by microplate Alamar Blue assay; format: functional
Vero = assay: Cytotoxicity against african green monkey Vero cells by microplate Alamar Blue assay; format: cell-based; details: Chlorocebus sabaeus
Method in brief: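 Cytotoxicity was measured on Vero cells in microplate Alamar Blue assay format.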

[3] = tested on: Mycobacterium tuberculosis; assay: Antitubercular activity against Mycobacterium tuberculosis H37Rv after 21 days by spectrophotometric analysis; format: functional; details: 504 h
[4] = tested on: Mycobacterium tuberculosis; assay: Antitubercular activity against Mycobacterium tuberculosis H37Rv; format: functional; method in brief: as §1
[5] = Selectivity index, ratio of IC50 for african green monkey vero cells to MIC90 for Mycobacterium tuberculosis H37Rv; format: functional
[6] = tested on: Mycobacterium tuberculosis; assay: Antitubercular activity against Mycobacterium tuberculosis H37Rv in 300 mg/kg, po dosed Balb/c mouse serum measured after 7 days by serum inhibition titration based microplate Alamar Blue assay; format: functional, organism-based; set-up: dose 300 mg/kg
Method in brief: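 Six-week-old female BALB/c mice got a single oral gavage of 100 or 300 mg/kg, ground to a suspension in 0.5% carboxymethyl cellulose. Controls were isoniazid 10 mg/kg and vehicle. Cardiac blood was taken at 15, 30 and 60 min and serum separated. Serum was two-fold serially diluted, 10^4 CFU H37Rv added, incubated 7 days and read by MABA.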

[7] = tested on: Mycobacterium tuberculosis; assay: Ratio of isoniazid MIC to compound MIC for Mycobacterium tuberculosis H37Rv; format: functional

Structure (SMILES)	MIC90 [1] [µM]	further results
Cc1cc(C)c2cc(C(=O)NC3CCCCC3)[nH]c2c1	0.93 (≈ 0.251 µg/mL)	MIC90 [2]: 0.93 µM (≈ 0.251 µg/mL); pIC50 (Vero): < 3.70
O=C(NC1CCCCC1)c1cc2ccccc2[nH]1	> 528	–
O=C(NC1CCCCCCC1)c1cc2c(F)cc(F)cc2[nH]1	0.1 (≈ 0.0306 µg/mL)	–
Cc1cc(C)c2cc(C(=O)NC3CC4CCC3C4)oc2c1 (stereo not given)	113 (≈ 32 µg/mL)	–
COc1cc2[nH]c(C(=O)NC34CC5CC(CC(C5)C3)C4)cc2cn1	1.5 (≈ 0.488 µg/mL)	–
O=[N+]([O-])c1cn2c(n1)OC[C@@H](OCc1ccc(OC(F)(F)F)cc1)C2 [PRETOMANID]	–	MIC90 [3]: 0.04 µM (≈ 0.0144 µg/mL)
COc1nc2ccc(Br)cc2cc1[C@@H](c1ccccc1)[C@@](O)(CCN(C)C)c1cccc2ccccc12 [BEDAQUILINE]	–	MIC90 [4]: 0.05 µM (≈ 0.0278 µg/mL)
Cc1cc(C)c2nc(C(=O)NC3C4CC5CC(C4)CC3C5)[nH]c2c1 (stereo not given)	1.5 (≈ 0.485 µg/mL)	–
Cc1cc(C)c2cc(C(=O)NC3CCN(C)CC3)[nH]c2c1	448 (≈ 128 µg/mL)	–
Cc1cc(C)c2nc(C(=O)NC3CCCCCC3)[nH]c2c1	> 224	–
Cc1cc(C)c2cc(C(=O)NC3CCCCCC3)[nH]c2c1	0.055 (≈ 0.0156 µg/mL)	Selectivity Index [5]: >3600; Activity [6]: inactive; Ratio [7]: 5; MIC90 [2]: 0.11 µM (≈ 0.0313 µg/mL); pIC50 (Vero): < 3.70
Cc1cc(C)c2cc(C(=O)NC3CCCCCC3)oc2c1	56 (≈ 16 µg/mL)	–
Cc1cc(C)c2cc(C(=O)Nc3ccc(C)c(F)c3)[nH]c2c1	1.7 (≈ 0.504 µg/mL)	pIC50 (Vero): < 3.70
Cc1cc(C)c2nc(C(=O)NC34CC5CC(CC(C5)C3)C4)[nH]c2c1	0.39 (≈ 0.126 µg/mL)	–
Cc1cc(C)c2cc(C(=O)NC34CC5CC(CC(C5)C3)C4)[nH]c2c1	0.012 (≈ 0.00387 µg/mL)	Selectivity Index [5]: >16600; Activity [6]: inactive; pIC50 (Vero): < 3.70
O=C(NC12CC3CC(CC(C3)C1)C2)c1cc2cc(Cl)ccc2o1	≥ 388	–
Cc1cc(C)c2cc(C(=O)NC3CCCN(C)CC3)[nH]c2c1 (stereo not given)	428 (≈ 128 µg/mL)	–
COc1cc2[nH]c(C(=O)NC3CCCCCCC3)cc2cn1	6.6 (≈ 1.99 µg/mL)	–
Cc1cc(C)c2cc(C(=O)NC3C4CC5CC(C4)CC3C5)[nH]c2c1 (stereo not given)	0.012 (≈ 0.00387 µg/mL)	Selectivity Index [5]: >16600; Activity [6]: inactive; pIC50 (Vero): < 3.70
Cc1cc(C)c2cc(C(=O)Nc3ccncc3)[nH]c2c1	240 (≈ 63.7 µg/mL)	–
Cc1cc(C)c2c(C(=O)NC3CCCCCC3)c[nH]c2c1	200 (≈ 56.9 µg/mL)	–
O=C(NC1CCCCCC1)c1cc2c(F)cc(F)cc2[nH]1	0.86 (≈ 0.251 µg/mL)	–
O=C(NC1CCCCCC1)c1cc2c(C(F)(F)F)cc(C(F)(F)F)cc2[nH]1	0.64 (≈ 0.251 µg/mL)	–

Structure (SMILES)	MIC90 [1] [µM]	further results
Cc1cc(C)c2cc(C(=O)NC34CC5CC(CC(C5)C3)C4)oc2c1	3.1 (≈ 1 µg/mL)	–
O=C(NC12CC3CC(CC(C3)C1)C2)c1cc2ccc(O)cc2[nH]1	13 (≈ 4.04 µg/mL)	–
Cc1cc(C)c2cc(C(=O)NC3CCCCCCC3)oc2c1	27 (≈ 8.08 µg/mL)	–
O=C(NC1CCCCCCC1)c1cc2cc(Cl)ccc2o1	26 (≈ 7.95 µg/mL)	–
Cc1ccc(NC(=O)c2cc3ccccc3[nH]2)cc1F	477 (≈ 128 µg/mL)	–
Cc1cc(C)c2cc(C(=O)NC3CCCCCCC3)[nH]c2c1	0.013 (≈ 0.00388 µg/mL)	Selectivity Index [5]: 4100; Activity [6]: Active; MIC90 [2]: 0.026 µM (≈ 0.00776 µg/mL); pIC50 (Vero): 4.27
O=C(NC12CC3CC(CC(C3)C1)C2)c1cc2cc(Cl)ccc2[nH]1	0.38 (≈ 0.125 µg/mL)	–
Cc1cc(C)c2cc(C(=O)N3CCCCC3)[nH]c2c1	> 499	–
Cc1cc(C)c2nc(C(=O)NC3CCCCCCC3)[nH]c2c1	1.7 (≈ 0.509 µg/mL)	–
Cc1cc(C)c2cc(C(=O)N(C)C3CCCCC3)[nH]c2c1	450 (≈ 128 µg/mL)	–
Cc1cc(C)c2c(C(=O)NC3CCCCCCC3)c[nH]c2c1	200 (≈ 59.7 µg/mL)	–
Cc1cc(C)c2cc(C(=O)NC3CCCCC3)n(C)c2c1	450 (≈ 128 µg/mL)	–
CCCCCCNC(=O)c1cc2c(C)cc(C)cc2o1	59 (≈ 16.1 µg/mL)	–
Cc1cc(C)c2cc(C(=O)NC3CC3)[nH]c2c1	561 (≈ 128 µg/mL)	–
Cc1cc(C)c2c(C(=O)NC34CC5CC(CC(C5)C3)C4)c[nH]c2c1	200 (≈ 64.5 µg/mL)	–
Cc1cc(C)c2c(C(=O)NC3C4CC5CC(C4)CC3C5)c[nH]c2c1 (stereo not given)	200 (≈ 64.5 µg/mL)	–
Cc1cc(C)c2cc(C(=O)NCC3CCCCC3)[nH]c2c1	0.88 (≈ 0.25 µg/mL)	pIC50 (Vero): < 3.70
NNC(=O)c1ccncc1 [ISONIAZID]	0.29 (≈ 0.0398 µg/mL)	–
COc1ccc2cc(C(=O)NC34CC5CC(CC(C5)C3)C4)[nH]c2c1	0.77 (≈ 0.25 µg/mL)	–
Cc1cc(C)c2cc(C(=O)Nc3ccccc3)[nH]c2c1	3.8 (≈ 1 µg/mL)	pIC50 (Vero): < 3.70
O=C(NC1CCCCCCC1)c1cc2c(C(F)(F)F)cc(C(F)(F)F)cc2[nH]1	0.04 (≈ 0.0163 µg/mL)	–
Cc1cc(C)c2cc(C(=O)NC3CCN(C(C)C)CC3)[nH]c2c1	204 (≈ 63.9 µg/mL)	–
